# Source: PubChem BioAssay
# MrgX1 ag = human MrgX1 receptor agonism, primary screen; MrgX1-HEK293 cells, Fluo-4 calcium fluorescence, agonist mode; active compounds read high; B-score at 10 µM; hit rate 0.44% among 310,000; AID 588627;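 active = calcium response B-score plate-corrected fluorescence ratio at least 3 library SD, with starting fluorescence B-score inside 5 SD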
# Target sequence (Q96LB2 whole entry, looked up): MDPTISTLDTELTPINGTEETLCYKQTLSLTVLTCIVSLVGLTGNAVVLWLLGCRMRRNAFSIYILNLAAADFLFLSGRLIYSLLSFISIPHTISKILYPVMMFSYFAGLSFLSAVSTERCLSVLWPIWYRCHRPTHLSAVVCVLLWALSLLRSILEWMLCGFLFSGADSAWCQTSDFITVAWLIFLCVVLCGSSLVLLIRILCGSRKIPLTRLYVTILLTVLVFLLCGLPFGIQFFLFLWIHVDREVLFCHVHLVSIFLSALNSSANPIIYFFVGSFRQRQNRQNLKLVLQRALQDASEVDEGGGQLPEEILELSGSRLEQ
#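 Material: MrgX1-expressing HEK293 cells; input: 15,000 cells per well; doses: test compound given as first of three sequential additions; schedule: overnight plating before 1 h dye loading; technique: Fluo-4 NW calcium-flux fluorescence, kinetic read; evaluation: baseline-normalised fluorescence change ratio, B-scored; control set: plate-wise positive and negative controls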
# MrgX1 antag = human MrgX1 receptor antagonism, primary screen; Q96LB2; MRGX1-HEK293 calcium flux, Fluo-4, BAM8-22 antagonism; active compounds read low; B-score at 10 µM; hit rate 1.3% among 310,000; AID 588676;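 active = calcium-response B-score plate-corrected more than 3 library SD below zero, starting fluorescence within 5 deviations, no agonist response on first addition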;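 also: peak minus trough fluorescence over baseline after final BAM8-22 challenge near maximal dose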
# RGS4 act = RGS4 potentiation or activation | B-score at 10 µM | HEK293 M3R/inducible RGS4, carbachol calcium flux Fluo4; active compounds read low | hit rate 0.92% among 310,000;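 active = B-score of the integrated calcium signal more than 4 SD below the library mean, with starting fluorescence not abnormally high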;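 also: negative B-score means reduced calcium response which marks RGS4 activation or potentiation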
#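 Assay system: Inducible-RGS4 HEK293 cells carrying M3 receptor | Schedule: Compound preincubation 20 min at room temperature before agonist | Signal: Kinetic calcium fluorescence imaging with Fluo4-AM dye, 2 µM | Read-out basis: B score from integrated fluorescence ratio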
# MrgX1 PAM = human MrgX1 positive allosteric modulation, primary screen. Q96LB2. MrgX1-HEK293, Fluo-4 calcium flux, FDSS; active compounds read high. B-score at 10 µM. hit rate 0.63% among 310,000. AID 588675;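 active = plate-corrected calcium response at least 3 library SD above typical, normal starting fluorescence, not activating the receptor alone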;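 also: compound read alongside a low EC10 to EC30 dose of BAM8-22 agonist; peak minus trough fluorescence over baseline measured at the second addition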
# RGS4 inh = human RGS4 inhibition; P49798; HEK293 M3R/RGS4 inducible, Fluo-4 calcium flux; active compounds read high; triggered by carbachol at its EC20; B-score at 10 µM; hit rate 0.45% among 310,000; AID 463165;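 active = B-score, a plate-corrected calcium signal, over three deviations above library mean, with baseline fluorescence within five deviations of library mean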;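 also: RGS4 expression induced by doxycycline in cells with stable M3 receptor; B-score is computed from the integrated fluorescence ratio over baseline after carbachol; higher B-score means a larger calcium signal and so more RGS4 inhibition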
# Target sequence (P49798 whole entry, looked up): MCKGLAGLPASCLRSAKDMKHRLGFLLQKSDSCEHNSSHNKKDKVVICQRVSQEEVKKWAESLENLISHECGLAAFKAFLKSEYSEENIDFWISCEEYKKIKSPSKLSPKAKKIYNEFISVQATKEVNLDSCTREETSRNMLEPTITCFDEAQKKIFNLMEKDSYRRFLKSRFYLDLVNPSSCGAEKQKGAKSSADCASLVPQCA
# MrgX1 ant reconf = human MrgX1 receptor antagonism, re-confirmation screen; MrgX1-HEK293, BAM8-22 calcium flux, Fluo-4; active compounds read low; shares compounds with MrgX1 antag; hit rate 19% among 2,300; remaining BAM8-22 calcium response % of control (active compounds read low), % at 10 µM;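 active = remaining agonist calcium response no higher than 100% minus 3 SD of agonist-only control wells, with starting fluorescence near control levels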;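 also: agonist BAM8-22 given at a near maximal EC90 to ECmax level; peak minus minimum fluorescence divided by baseline after agonist addition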
# HEK293 Ca flux = MrgX1 antagonist counter-screen hit in parental HEK293 cells. fluorescence ratio F(max-min)/F0 at 10 µM. AID 624111. Fluo-4 calcium fluorescence, FDSS. hit rate 2% among 4,000. shares compounds with MrgX1 antag;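 active = duplicate-averaged calcium fluorescence ratio at least three times the standard deviation of buffer wells, a nonspecific response in parental cells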
# HEK293 Ca counter = activity in parental HEK293 cells without MrgX1; fluorescence ratio F(max-min)/F0 at 10 µM; shares compounds with MrgX1 antag; AID 624114; parental HEK293 calcium flux, Fluo-4 fluorescence ratio; active compounds read high; hit rate 0.4% among 4,000;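 active = calcium fluorescence ratio, averaged over duplicates, at least 3 SD of the buffer-well ratio, meaning a nonspecific response in receptor-free cells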;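 also: untransfected parental HEK293 lacking MrgX1 used as counterscreen for MrgX1 allosteric activators; fluorescence change taken during the second addition on a kinetic imager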
# HEK293 Ca cntr2 = counter-screen for MrgX1 activators: effect in parental HEK293 cells. Fluo-4 calcium fluorescence (FDSS); active compounds read high. shares compounds with MrgX1 antag. fluorescence ratio F(max-min)/F0 at 10 µM. hit rate 8.7% among 4,000;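 active = calcium fluorescence ratio at least three times the spread of buffer wells, meaning a non-specific response in parental cells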
# * = called active by the depositor; i = inactive; . = no result given. This is a sample that favours compounds with a hit; in the whole collection about 3.5% have one here.
SMILES,MrgX1 ag,MrgX1 antag,RGS4 act,MrgX1 PAM,RGS4 inh,MrgX1 ant reconf,HEK293 Ca flux,HEK293 Ca counter,HEK293 Ca cntr2
O=C(Nc1ccc(Cl)c(Cl)c1)Nc1ccccc1O,i,-5.49*,i,i,i,i,i,i,i
CC(O)(C#CCN1CCOCC1)c1ccccc1 (stereo not given),.,.,i,.,i,.,.,.,.
COC(=O)c1c[nH]c(=O)c2ccccc12,i,-5.73*,i,i,i,i,i,i,i
CCN1C(=O)[C@H]2[C@@H](c3ccc(C)cc3)N3C(=O)N(c4cccc(Cl)c4)C(=O)[C@@]3(Cc3ccccc3)[C@H]2C1=O,i,-5.16*,i,i,i,i,i,i,i
O=C(NCc1cccs1)c1cc2ccccc2o1,i,-7.53*,i,i,i,i,i,i,i
Cn1c(=NC(=O)c2ccccc2[N+](=O)[O-])sc2cccc(F)c21,i,i,i,i,i,.,.,.,.
CCOC(=O)NC(NC(=O)OCC)C(=O)c1ccc(F)cc1,i,-5.13*,i,i,i,i,i,i,i
CCOC(=O)c1cc(C#N)c(Oc2ccc(F)cc2)nc1-c1ccccc1,i,i,i,i,i,.,.,.,.
COc1ccc(OC)c(NC(=O)CC(NCCC2=CCCCC2)C(=O)O)c1 (stereo not given),.,.,i,.,i,.,.,.,.
CC(OC(=O)c1ccc(S(=O)(=O)NCc2ccco2)cc1)C(=O)Nc1ccc(Cl)cn1 (stereo not given),i,-6.54*,i,i,i,i,i,i,i
COc1ccccc1OCc1cc(C(=O)NCc2ccc(N3CCCC3=O)cc2)no1,i,i,i,i,i,.,.,.,.
CN(CC(=O)Nc1cccc(F)c1)C(=O)CCc1nc2cc(S(=O)(=O)N3CCOCC3)ccc2n1C,i,i,i,i,i,.,.,.,.
COCCNC(=O)C(=O)NCC1OCCN1C(=O)c1ccc(Cl)cc1 (stereo not given),i,-5.63*,i,i,i,i,i,i,i
Cc1ccc(-n2cc(S(=O)(=O)c3ccc(C)cc3)[nH]c2=O)cc1,i,-4.81*,i,i,i,i,i,i,i
O=C1NN(c2ccc(F)cc2)C(=O)/C1=C\c1cnn(-c2ccccc2)c1,i,i,i,i,i,.,.,.,.
CCCOC(=O)c1c(NC(=O)/C=C/c2cnn(C)c2C)sc(C(=O)OC)c1C,i,i,i,i,i,.,.,.,.
CCOC(=O)C1=C(CS(=O)(=O)c2ccc(Cl)cc2)NC(=O)NC1c1ccc(O)c(OC)c1 (stereo not given),i,i,i,i,i,.,.,.,.
CC1(C)CC(=O)C(C(C2=C(O)CC(C)(C)CC2=O)c2ccc([N+](=O)[O-])cc2)C(=O)C1 (stereo not given),i,i,i,i,i,.,.,.,.
Cc1cccc(OCC(=O)Nc2ccc(CN3CCOCC3)cc2)c1C,i,-6.65*,i,i,i,i,i,i,i
O=C(/C=C/c1ccco1)N(Cc1ccccc1F)C1CCS(=O)(=O)C1 (stereo not given),i,i,i,i,i,.,.,.,.
CCCCCNC(=O)C1CC=CCC1C(=O)O (stereo not given),i,i,i,i,i,.,.,.,.
O=C(NCCN1CCOCC1)c1ccc2c(c1)ncn2C1CCCCC1,i,-6.84*,i,i,i,i,i,i,i
O=C(Cc1ccsc1)NNC(=O)c1ccccc1Cl,i,i,i,i,i,.,.,.,.
COc1ccc(-c2nc(N3CCC(C)CC3)[nH]c(=O)c2C#N)cc1,i,-5.63*,i,i,i,i,i,i,i
O=C(OCCN1CCCCC1)c1ccccc1Br,i,i,i,i,i,.,.,.,.
SMILES,MrgX1 ag,MrgX1 antag,RGS4 act,MrgX1 PAM,RGS4 inh,MrgX1 ant reconf,HEK293 Ca flux,HEK293 Ca counter,HEK293 Ca cntr2
CCOC(=O)c1sc(-c2ccc(C(F)(F)F)cc2)nc1O,i,-5.74*,i,i,i,59.3%*,i,i,i
COc1ccc(-c2csc(NC(=O)c3ccccc3NS(=O)(=O)c3ccc(F)c(F)c3)n2)cc1,i,-6.55*,i,i,i,63.3%*,i,i,50.6*
NC(=O)NCCCC(=O)NCC(c1ccccc1Cl)c1c[nH]c2ccccc12 (stereo not given),i,i,i,i,i,.,.,.,.
CCOc1ccc(C2c3cc(OC)c(OC)cc3CC(=O)N2c2ccc(OC)cc2)cc1 (stereo not given),i,i,i,i,i,.,.,.,.
COc1ccc(C(=O)N/C(N)=N/c2nc3ccccc3o2)cc1,i,i,i,i,i,.,.,.,.
Cc1cccc(-n2ncc3c2CCCC3NC(=O)C2CCOCC2)c1C (stereo not given),i,-5.23*,i,i,i,74.0%*,i,i,i
Cc1sc2nc(CSc3ccccc3)nc(N3CCC(C(N)=O)CC3)c2c1C,i,-11*,i,i,i,i,i,i,i
Cc1ccc(Nc2ncccc2C(=O)NCc2cccs2)c(C)c1,i,i,i,i,i,.,.,.,.
C=CCNC(=S)Nc1ccc(Cl)c(S(=O)(=O)N2CCOCC2)c1,i,i,i,i,i,.,.,.,.
CCOC(=O)c1ccc(CNCc2ccc(Br)cc2)cc1,i,i,i,i,i,.,.,.,.
Nc1ccc(-c2nnnn2-c2ccc(N)cc2)cc1,i,i,i,i,i,.,.,.,.
COC(=O)C1CCN(C(=O)C(C)Oc2ccc(Cl)cc2Cl)CC1 (stereo not given),i,-9.9*,i,i,i,i,i,i,i
COc1cccc(C2=CC(c3cccs3)n3nnnc3N2)c1 (stereo not given),i,-5.47*,i,i,i,84.0%*,i,i,i
CN(c1ccccc1)S(=O)(=O)c1ccc(NC(=O)c2nc(S(C)(=O)=O)ncc2Cl)cc1,i,-5.75*,i,i,i,i,i,i,i
Cc1[nH]c2ccccc2c1SCCN,i,-7.46*,i,i,i,i,i,i,i
